From PubChem
Rows were chosen to be rich in hits. Some 1.9% of all compounds tested hit in one or more screens of this group.
UBC9 SUMO inh = SUMOylation inhibition. P63279. AID 2006. 290,000 tested, 0.36% active. HTRF SUMOylation assay, SAE1/SAE2 + UBC9, in vitro. inhibition, % at 35 µM; in the data active = inhibition above about 50%, passing the limit was not always enough
Target sequence (P63279 whole entry, looked up): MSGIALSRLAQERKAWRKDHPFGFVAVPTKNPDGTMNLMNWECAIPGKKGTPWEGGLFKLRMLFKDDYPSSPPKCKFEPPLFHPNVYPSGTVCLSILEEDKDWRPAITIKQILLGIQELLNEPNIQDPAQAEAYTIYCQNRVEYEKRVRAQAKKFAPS
SUMO1 PPI mod = alters human SUMO1 binding to SIM partners; P63165; SUMO1 binding to a labelled peptide, TR-FRET, 1 h; inhibition, % at 20 µM; 360,000 tested, 0.33% active; AID 602429; in the data active = inhibition above about 37%
Target sequence (P63165 whole entry, looked up): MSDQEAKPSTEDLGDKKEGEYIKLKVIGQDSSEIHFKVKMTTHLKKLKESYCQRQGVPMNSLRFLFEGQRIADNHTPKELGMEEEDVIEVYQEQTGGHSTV
LMPTP block = blocks human LMPTP phosphatase; recombinant LMPTP-A, OMFP fluorogenic substrate, fluorescence intensity; inhibition, % at 20 µM; 360,000 tested, 0.22% active; AID 651560;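 active = compounds that cut the enzyme signal by at least half of the control window in the single-dose screen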;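 note: plate controls were DMSO wells with enzyme plus substrate for no effect and substrate without enzyme for full effect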
Target sequence (P24666 whole entry, looked up): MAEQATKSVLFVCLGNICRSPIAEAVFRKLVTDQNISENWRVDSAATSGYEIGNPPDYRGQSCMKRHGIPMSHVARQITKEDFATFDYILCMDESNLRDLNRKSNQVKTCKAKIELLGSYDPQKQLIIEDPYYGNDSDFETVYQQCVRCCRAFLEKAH
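Assay system: LMPTP-A, protein tyrosine phosphatase of low molecular weight / Medium: pH 6.0 Bis-Tris buffer with DTT and Triton X-100 / Schedule: 50 min enzyme reaction at room temperature, protected from light / Measured by: endpoint fluorescence intensity from OMFP dephosphorylation / Read-out basis: % inhibition relative to no-enzyme and uninhibited control wells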
Scp-1 inhibitor = Scp-1 (human) phosphatase inhibition | inhibition, % at 20 µM | 340,000 tested, 0.88% active | Recombinant Scp1, phosphopeptide, malachite green phosphate absorbance | AID 493091;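 active = inhibition above about 50% at 20 µM, limit read from the data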;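 note: plate controls were DMSO wells with enzyme for no effect and wells lacking enzyme for full effect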
Target sequence (Q9GZU7 76-261 limits assumed): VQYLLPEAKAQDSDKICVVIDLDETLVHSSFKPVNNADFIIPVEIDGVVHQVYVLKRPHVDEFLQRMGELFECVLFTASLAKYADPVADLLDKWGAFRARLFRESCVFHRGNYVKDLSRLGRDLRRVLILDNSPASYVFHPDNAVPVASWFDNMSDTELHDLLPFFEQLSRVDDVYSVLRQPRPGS
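System: SCP-1 catalytic domain; Reagent: Phospho 17-mer peptide substrate; Doses: one concentration, 20 µM, with 1.0% DMSO; Incubation: 45 min room-temperature reaction, 5 min colour, 30 min stabiliser; Signal: Phosphate-binding colour reagent, absorbance read at 630 nm.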
STEP inh = blocks human striatal-enriched tyrosine phosphatase. P54829. recombinant STEP, OMFP fluorogenic substrate, fluorescence. inhibition, % at 20 µM. 360,000 tested, 0.25% active;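 active = inhibition at 20 µM, scaled per plate between control wells, above about 37%, limit read from the data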;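 note: 0% = DMSO with enzyme and substrate and 100% = substrate only without enzyme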
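System: STEP phosphatase, cell-free reaction; Buffer or medium: Bis-Tris pH 6.0 buffer with DTT, detergent; Incubation: 20 min at room temperature, dark; Measured by: fluorescence, 480/540 nm.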
DNMT1 block = DNMT1 (human) enzyme inhibition; P26358; DNMT1 molecular beacon, Hinp1I cleavage, fluorescence; inhibition (reported as % activation of signal), % at 10 µM; 360,000 tested, 0.83% active; in the data active = inhibition above about 50%
Scp1 confirm = Scp-1 (human) inhibition, single-dose confirmed; shares compounds with Scp-1 inhibitor; recombinant SCP-1 catalytic domain, phosphate release, malachite green absorbance; inhibition, % at 20 µM; 2,500 tested, 61% active; AID 540281;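 note: plate controls were DMSO with enzyme for no effect and buffer wells lacking enzyme for full effect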
MG interference = interferes with malachite green readout, flagging false Scp-1 hits. 2,500 tested, under 10 active. apparent inhibition (interference), % at 20 µM. shares compounds with Scp-1 inhibitor. Colorimetric interference counterscreen, malachite green absorbance 630 nm;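 note: compounds added after enzyme reaction finished so only phosphate colour detection is probed; plate controls were DMSO wells with completed Scp-1 reaction for no effect and substrate wells lacking enzyme for full effect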
Scp-1 Tm shift = validation of human Scp-1 inhibitors by thermal shift binding. thermal shift relative to vanadate control, % at 40 µM. shares compounds with Scp-1 inhibitor. Recombinant SCP1, Sypro Orange thermal shift Tm. 1,500 tested, 25% active;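 active = substances whose mean melting-temperature shift, as a percentage of the reference inhibitor's shift, reaches about 5.3%, limit read from the data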;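 note: 0% = Tm of DMSO wells and 100% = Tm with sodium orthovanadate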
Active calls of the source: *.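 Rule for the calls, unless noted: active = inhibition of at least 30% at 20 µM; inactive = the rest.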

For C[C@H](CO)N1C[C@H](C)[C@@H](CN(C)CC2CCCCC2)Oc2c(NS(=O)(=O)c3cn(C)cn3)cccc2C1=O the results were SUMO1 PPI mod 16, LMPTP block -2, Scp-1 inhibitor 59*, STEP inh -2, DNMT1 block 2, Scp1 confirm 8 and MG interference -4.
For O=C(O)c1cc(N2C(=O)C=CC2=O)cc(N2C(=O)C=CC2=O)c1 the results were SUMO1 PPI mod 50*, LMPTP block 3, Scp-1 inhibitor 82*, STEP inh 27, DNMT1 block 82*, Scp1 confirm 50*, MG interference -7 and Scp-1 Tm shift -4.
Cc1ccc(/C=C/C(=O)O)cc1S(=O)(=O)Nc1ccccc1C(=O)O was read as UBC9 SUMO inh 24, SUMO1 PPI mod 10, LMPTP block -1, Scp-1 inhibitor 14, STEP inh 3 and DNMT1 block 7.
CC(C)C[C@@H](CN1CCCC1CN1C(=S)NC[C@@H]1Cc1ccc(O)cc1)N1C[C@H](Cc2ccc(O)cc2)N(CCc2ccccc2)C1=S (stereo partly drawn) was read as SUMO1 PPI mod 5, LMPTP block 5, Scp-1 inhibitor 33, STEP inh 4 and DNMT1 block -44.
`O=C(CSc1nc(-c2ccccc2)nc2ccc(F)cc12)Nc1ccc(C(=O)O)cc1` gave UBC9 SUMO inh 2, SUMO1 PPI mod -7, LMPTP block 62*, Scp-1 inhibitor 61*, STEP inh 11, DNMT1 block 0, Scp1 confirm 53*, MG interference -19 and Scp-1 Tm shift -1.
O=C(/C=C/c1ccccc1)Nc1scc(-c2ccccc2)c1C(=O)O was read as UBC9 SUMO inh 22, SUMO1 PPI mod -10, LMPTP block -2, Scp-1 inhibitor -18, STEP inh 1 and DNMT1 block 2.
Screening Cc1ccc(NC(=O)/C=C/c2ccco2)nc1 returned UBC9 SUMO inh 7, SUMO1 PPI mod -11, LMPTP block 0, Scp-1 inhibitor 63*, STEP inh -3, DNMT1 block 11, Scp1 confirm 34*, MG interference -15 and Scp-1 Tm shift -5.
Screening O=c1oc2ccc3ccccc3c2cc1-c1nnc(-c2ccccc2)o1 returned UBC9 SUMO inh 13, SUMO1 PPI mod -2, LMPTP block 7, Scp-1 inhibitor -5, STEP inh 3 and DNMT1 block 4.
O=C(Nc1cccc(S(=O)(=O)NC2=NCCCCC2)c1)C1COc2ccccc2O1 (stereo not drawn) was read as UBC9 SUMO inh 10, SUMO1 PPI mod -3, LMPTP block 22, Scp-1 inhibitor 50*, STEP inh 7, DNMT1 block 31, Scp1 confirm 65*, MG interference -8 and Scp-1 Tm shift -11.
CCOc1ccc(NC(=O)C2CCCN2C(=O)Oc2ccccc2)cc1 (stereo not drawn) was read as UBC9 SUMO inh 12, SUMO1 PPI mod 3, LMPTP block -1, Scp-1 inhibitor 54*, STEP inh -1, DNMT1 block 1, Scp1 confirm 20 and MG interference -8.
Screening CC(C)NC(=O)Nc1ccc2c(c1)C(=O)N([C@H](C)CO)C[C@H](C)[C@@H](CN(C)C(=O)Nc1ccc3c(c1)OCO3)O2 returned SUMO1 PPI mod 1, LMPTP block -1, Scp-1 inhibitor 62*, STEP inh 0, DNMT1 block -1, Scp1 confirm -7 and MG interference -17.
Screening C[n+]1cccc(C(=O)NNC(=O)C23CC4CC(CC(C4)C2)C3)c1 returned UBC9 SUMO inh 9, SUMO1 PPI mod 1, LMPTP block 0, Scp-1 inhibitor 102*, STEP inh -1, DNMT1 block -4, Scp1 confirm 13 and MG interference -15.
CCCC(=O)Nc1ccc2nc(SCC(=O)N3CCCC3)sc2c1 was read as UBC9 SUMO inh 10, SUMO1 PPI mod -2, LMPTP block -2, Scp-1 inhibitor -7, STEP inh 1 and DNMT1 block 1.
S=C(c1ccc2c(c1)OCO2)N1CCN(c2cccc(Cl)c2)CC1 was read as SUMO1 PPI mod 5, LMPTP block 3, Scp-1 inhibitor -8, STEP inh 5 and DNMT1 block -3.
For Cc1cc(NC(=O)CCN2C(=O)C3C4C=CC(C4)C3C2=O)ccc1Br (stereo not drawn) the results were UBC9 SUMO inh 9, SUMO1 PPI mod 0, LMPTP block 1, Scp-1 inhibitor -3, STEP inh -3 and DNMT1 block 3.
For Cc1cc(C)n(-c2nc3ccccc3nc2Nc2ccc3c(c2)OCO3)n1 the results were UBC9 SUMO inh 10, SUMO1 PPI mod 5, LMPTP block 3, Scp-1 inhibitor -12, STEP inh 0 and DNMT1 block -10.
For C[C@H](CO)N1C[C@H](C)[C@@H](CN(C)C(=O)Nc2ccc(C(F)(F)F)cc2)Oc2ccc(NC(=O)C3CC3)cc2C1=O the results were SUMO1 PPI mod 1, LMPTP block 1, Scp-1 inhibitor 56*, STEP inh 1, DNMT1 block 0, Scp1 confirm -3 and MG interference -21.
For Cc1ccc(C(=O)CCc2ccc(N)cc2)cc1 the results were UBC9 SUMO inh 10, SUMO1 PPI mod 3, LMPTP block 0, Scp-1 inhibitor -13, STEP inh 2 and DNMT1 block 0.
COc1cc(/C=C(/C#N)C(=O)Nc2ccccc2)ccc1OCc1ccc(C(=O)O)cc1 was read as UBC9 SUMO inh 5, SUMO1 PPI mod 8, LMPTP block 17, Scp-1 inhibitor 82*, STEP inh 27, DNMT1 block -2, Scp1 confirm 58*, MG interference -22 and Scp-1 Tm shift 3.
Screening COC(=O)CNC(=O)c1c(-c2ccccc2Cl)noc1C returned UBC9 SUMO inh 19, SUMO1 PPI mod -1, LMPTP block -1, Scp-1 inhibitor 0, STEP inh -1 and DNMT1 block 2.
`COC(=O)c1ccc(-c2c(-c3ccccc3)ncc3cc(F)ccc23)cc1` gave SUMO1 PPI mod 1, LMPTP block 2, Scp-1 inhibitor 53*, STEP inh -2, DNMT1 block 2, Scp1 confirm -6 and MG interference -4.
